Reference: ChEMBL document CHEMBL4828721, “Substituted dienes prepared from betulinic acid - Synthesis, cytotoxicity, mechanism of action, and pharmacological parameters” (Eur J Med Chem, 2021)
Calls of active or inactive are those of the source. No cut-off for these calls is given here.

Assays:
CCRF-CEM [1] = test: Inhibition of DNA synthesis in human CCRF-CEM cells at IC50 by BrdU incorporation assay (Rvb= 41.56%); format: functional; set-up: scale not given: the % may be the effect or the level left
A549 = test: Cytotoxicity against human A549 cells assessed as reduction in cell viability measured after 72 hrs by MTS assay; format: functional, cell-based; settings: A549, 72 h
[2] = Apparent permeability of the compound in human Caco2 cells assessed as recovery rate at pH 7.4 at 10 micromol/L measured after 1 hr by RF-MS analysis; format: ADME, cell-based; settings: Caco-2, pH 7.4, dose 10 µmol/L, read-out: Activity
CCRF-CEM [3] = test: Induction of apoptosis in human CCRF-CEM cells assessed as early apoptotic cells at IC50 measured after 24 hrs by Annexin V-FITC/PI staining based flow cytometry analysis (Rvb= 1.6%); format: functional
[4] = Efflux ratio of apparent permeability across basolateral to apical side to apparent permeability across apical to basolateral side in dog MDCK-MDR1 cells at pH 7.4 at 10 micromol/L measured after 1 hr by RF-MS analysis; format: ADME, cell-based, Canis lupus familiaris; settings: MDCK-MDR1, pH 7.4, dose 10 µmol/L
In short: (§1)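 Efflux ratio is Papp(B→A)/Papp(A→B) from bidirectional transport across Caco-2 (2 h) or MDCK-MDR1 (1 h) monolayers. Compound was dosed in HBSS pH 7.4 and quantified by RapidFire MS/MS. Run in duplicates. ER > 2 was taken as a potential P-gp substrate.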

[5] = Fraction bound in human plasma at 10 uM measured after 4 hrs by RF-MS based rapid equilibrium dialysis method
[6] = Microsomal stability in human liver microsomes assessed as parent compound remaining at 2 uM in the presence of NADPH measured after 60 mins by RF-MS analysis; format: ADME, Microsome; settings: read-out: Stability
In short: (§2)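 Human liver microsomes incubated with compound in the presence of NADPH cofactor to assess phase I oxidation. Intrinsic clearance was derived from the decline of the parent compound.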

HCT-116 = test: Cytotoxicity against human HCT-116 cells assessed as reduction in cell viability measured after 72 hrs by MTS assay; format: functional, cell-based; settings: HCT-116, 72 h
CEM-DNR = test: Cytotoxicity against daunorubicin resistant human CEM-DNR cells assessed as reduction in cell viability measured after 72 hrs by MTS assay; format: functional, cell-based
[7] = Stability in human plasma assessed as parent compound remaining at 2 uM incubated for 120 mins by RF-MS analysis; format: ADME, cell-free; settings: read-out: Stability
CCRF-CEM [8] = test: Induction of mitotic arrest in human CCRF-CEM cells assessed as phosphorylation of histone H3 at Ser10 at IC50 measured after 24 hrs by propidium iodide staining based flow cytometry analysis (Rvb= 1.72%); format: functional
CCRF-CEM [9] = test: Induction of apoptosis in human CCRF-CEM cells assessed as late apoptotic cells at 5 times IC50 measured after 24 hrs by Annexin V-FITC/PI staining based flow cytometry analysis (Rvb= 1.4%); format: functional
CCRF-CEM [10] = test: Cell cycle arrest in human CCRF-CEM cells assessed as accumulation of cells at G2/M phase at IC50 measured after 24 hrs by propidium iodide staining based flow cytometry analysis (Rvb= 21.62%); format: functional
CCRF-CEM [11] = test: Cell cycle arrest in human CCRF-CEM cells assessed as accumulation of cells at G0/G1 phase at IC50 measured after 24 hrs by propidium iodide staining based flow cytometry analysis (Rvb= 40.20%); format: functional
[12] = Stability in human plasma assessed as parent compound remaining at 2 uM incubated for 15 mins by RF-MS analysis; format: ADME, cell-free; settings: read-out: Stability
[13] = Microsomal stability in human liver microsomes assessed as parent compound remaining at 2 uM in the presence of NADPH measured after 30 mins by RF-MS analysis; format: ADME, Microsome; settings: read-out: Stability; in short: as §2
CCRF-CEM [14] = test: Induction of apoptosis in human CCRF-CEM cells assessed as live cells at IC50 measured after 24 hrs by Annexin V-FITC/PI staining based flow cytometry analysis (Rvb= 96.7%); format: functional
CCRF-CEM [15] = test: Induction of mitotic arrest in human CCRF-CEM cells assessed as phosphorylation of histone H3 at Ser10 at 5 times IC50 measured after 24 hrs by propidium iodide staining based flow cytometry analysis (Rvb= 1.72%); format: functional
[16] = Microsomal stability in human liver microsomes assessed as parent compound remaining at 2 uM in the presence of NADPH measured after 15 mins by RF-MS analysis; format: ADME, Microsome; settings: read-out: Stability; in short: as §2
CCRF-CEM [17] = test: Inhibition of DNA synthesis in human CCRF-CEM cells at 5 times IC50 by BrdU incorporation assay (Rvb= 41.56%); format: functional; set-up: scale not given: the % may be the effect or the level left
[18] = Efflux ratio of apparent permeability across basolateral to apical side to apparent permeability across apical to basolateral side in human Caco2 cells at pH 7.4 at 10 micromol/L measured after 2 hrs by RF-MS analysis; format: ADME, cell-based; settings: Caco-2, pH 7.4, dose 10 µmol/L; in short: as §1
CCRF-CEM [19] = test: Induction of apoptosis in human CCRF-CEM cells assessed as dead cells at IC50 measured after 24 hrs by Annexin V-FITC/PI staining based flow cytometry analysis (Rvb= 0.3%); format: functional
In short: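 They were washed in ice-cold PBS and incubated with Annexin V-FITC plus PI for 20 min at room temperature in the dark. Cells were then pelleted and resuspended in binding buffer (10 mmol/L HEPES/NaOH pH 7.4, 140 mmol/L NaCl, 2.5 mmol/L CaCl2). Read on a FACSAria II, ≥10,000 cells per sample.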

[20] = Apparent permeability of the compound in dog MDCK-MDR1 cells assessed as recovery rate at pH 7.4 at 10 micromol/L measured after 1 hr by RF-MS analysis; format: ADME, cell-based, Canis lupus familiaris; settings: MDCK-MDR1, pH 7.4, dose 10 µmol/L, read-out: Activity
K562 = test: Cytotoxicity against human K562 cells assessed as reduction in cell viability measured after 72 hrs by MTS assay; format: functional, cell-based; settings: K562, 72 h
CCRF-CEM [21] = test: Inhibition of RNA synthesis in human CCRF-CEM cells at 5 times IC50 by […] incorporation assay (Rvb= 36.54%); format: functional; set-up: scale not given: the % may be the effect or the level left
CCRF-CEM [22] = test: Cell cycle arrest in human CCRF-CEM cells assessed as accumulation of cells at sub G1 phase at IC50 measured after 24 hrs by propidium iodide staining based flow cytometry analysis (Rvb= 2.77%); format: functional
CCRF-CEM [23] = test: Induction of apoptosis in human CCRF-CEM cells assessed as activation of caspase 9 at 5 times IC50 measured after 24 hrs by western blot analysis; format: functional, cell-based
In short: (§3)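 Protein (15 µg/lane) was resolved by 10% SDS-PAGE and transferred to nitrocellulose. Blocked in 5% milk/TBST, then probed overnight at 4 °C with primary antibodies (1:1000) and HRP secondaries. Detected by ECL, with β-actin as loading control.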

CCRF-CEM [24] = test: Cell cycle arrest in human CCRF-CEM cells assessed as accumulation of cells at sub G1 phase at 5 times IC50 measured after 24 hrs by propidium iodide staining based flow cytometry analysis (Rvb= 2.77%); format: functional
CCRF-CEM [25] = test: Induction of cell cycle arrest in human CCRF-CEM cells assessed as upregulation of p21 protein expression at 5 times IC50 measured after 24 hrs by western blot analysis; format: functional, cell-based; in short: as §3
[26] = Stability in human plasma assessed as parent compound remaining at 2 uM incubated for 30 mins by RF-MS analysis; format: ADME, cell-free; settings: read-out: Stability

| SMILES | Activity (CCRF-CEM [1]) [%] | IC50 (A549) [µM] | recovery at 1 h, 10 µM [2] [%] | Activity (CCRF-CEM [3]) [%] | efflux ratio at 1 h, 10 µM [4] | PPB (% bound) at 4 h, 10 µM [5] [%] | remaining at 1 h, 2 µM [6] [%] | IC50 (HCT-116) [µM] | IC50 (CEM-DNR) [µM] | remaining at 2 h, 2 µM [7] [%] | Activity (CCRF-CEM [8]) [%] | Activity (CCRF-CEM [9]) [%] | Activity (CCRF-CEM [10]) [%] | Activity (CCRF-CEM [11]) [%] | remaining at 0.25 h, 2 µM [12] [%] | remaining at 0.5 h, 2 µM [13] [%] | Activity (CCRF-CEM [14]) [%] | Activity (CCRF-CEM [15]) [%] | remaining at 0.25 h, 2 µM [16] [%] | Activity (CCRF-CEM [17]) [%] | further results |
| --- | --- | --- | --- | --- | --- | --- | --- | --- | --- | --- | --- | --- | --- | --- | --- | --- | --- | --- | --- | --- | --- |
| C=C(/C=C/c1cccc(Cl)c1)[C@@H]1CC[C@]2(C(=O)O)CC[C@]3(C)[C@H](CC[C@@H]4[C@@]5(C)CC[C@H](O)C(C)(C)[C@@H]5CC[C@]43C)[C@@H]12 | 35.56 | 29.2 | 42.1 | 2.1 | 2.9 | 79 | 81.5 | 16.4 | 25.5 | 77.7 | 1.5 | 4.7 | 14.39 | 42.87 | 92.3 | 92.4 | 91.9 | 1.52 | 90.1 | 0.4 | efflux ratio at 2 h, 10 µM [18]: 2.64; Activity (CCRF-CEM [19]): 1.4%; recovery at 1 h, 10 µM [20]: 104%; IC50 (K562): 27.7 µM; Activity (CCRF-CEM [21]): 11.37%; Activity (CCRF-CEM [22]): 5.66%; Activity (CCRF-CEM [23]): Active; Activity (CCRF-CEM [24]): 9.13%; Activity (CCRF-CEM [25]): Active; remaining at 0.5 h, 2 µM [26]: 87.9% |
| C=C(/C=C/c1ccc([N+](=O)[O-])cc1)[C@@H]1CC[C@]2(C(=O)O)CC[C@]3(C)[C@H](CC[C@@H]4[C@@]5(C)CC[C@H](O)C(C)(C)[C@@H]5CC[C@]43C)[C@@H]12 | 43.17 | 14.3 | 58.5 | 2.4 | 3.06 | 68.1 | 53.5 | 18.6 | 22.9 | 71.5 | 2.9 | 9.6 | 23.16 | 48.4 | 102 | 78.5 | 90.9 | 0.93 | 93.2 | 3.06 | efflux ratio at 2 h, 10 µM [18]: 2.5; Activity (CCRF-CEM [19]): 1.8%; recovery at 1 h, 10 µM [20]: 56.7%; IC50 (K562): 11.5 µM; Activity (CCRF-CEM [21]): 4.07%; Activity (CCRF-CEM [22]): 6.54%; Activity (CCRF-CEM [23]): Active; Activity (CCRF-CEM [24]): 25.04%; Activity (CCRF-CEM [25]): Active; remaining at 0.5 h, 2 µM [26]: 79.1% |
